Results on 31 compounds are retold here after ChEMBL document CHEMBL1127806, “Substrate specificity in short-chain phospholipid analogs at the active site of human synovial phospholipase A2” (J Med Chem, 1994).

Series [1] is described as follows: Ratio of catalysis rate (kcat) and Michaelis-Menten constant (Km) of the compound. A digest of the protocol:
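Recombinant human synovial PLA₂ (baculovirus-expressed, HPLC-purified) at 14 nM in 20 mM HEPES pH 7.5, 2 mM Ca²⁺, 0.8 mM DTNB. Thioester hydrolysis read at 405 nm as thionitrobenzoate (ε 13 600). Initial rates measured at substrate concentrations up to 100 μM. Apparent kcat/KM taken as the slope of rate versus [S] divided by enzyme concentration.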

Series [2] in a line: Critical micelle concentration determined from the plots of the fluorescence intensity as a function of compound concentration. The class given is ADME. A digest of the protocol:
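Fluorescence of 8-anilino-1-naphthalenesulfonic acid (5 μM) followed as a function of compound concentration. Buffer: 20 mM HEPES pH 7.5 with 2 mM Ca²⁺, no DTNB. cmc read from the intensity-versus-concentration plot.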

Series [3] in a line: Hydrolysis rate of the compound. Put shortly:
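pH-stat at pH 9, titrated with 1 mM NaOH. Substrate 100 μM in deionized water with 2 mM Ca²⁺, under a nitrogen stream. Started with recombinant human synovial PLA₂ (1.69 nmol, 2.41 μg), purified from baculovirus by reversed-phase HPLC; preliminary set used E. coli-expressed enzyme. Rate recorded for 1 h from base consumption.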

The nature of series [4]: Hydrolysis turn over determined from the plots of the fluorescence assay quantified by HPLC. A digest of the protocol: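 Recombinant human synovial PLA2 expressed in E. coli. Turnover of an amine-headgroup (phosphatidylethanolamine) substrate was measured by derivatizing the amine with excess fluorescamine and quantifying the fluorescent derivatives by reversed-phase HPLC. The rate is expressed as nmol·min⁻¹·mg⁻¹ enzyme.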

Bounds are passed on as bounds.

Consider `CCCCCCCCCC(=O)S[C@H](COC/C=C/c1ccccc1)COP(=O)([O-])OC.[Li+]`, for which the Ratio in series [1] was 19000 l s-1 M-1. The same compound showed a CMC in series [2] of 0.04 mM.

For the compound `CCCCCCCCCC(=O)S[C@H](COCc1ccc(-c2ccccc2)cc1)COP(=O)([O-])OC.[Li+]`, in series [1], the Ratio is 2500 l s-1 M-1. The CMC in series [2] is listed as 0.1 mM.

In series [3], `CCCCCC(=O)OC[C@H](COP(=O)(O)OC[C@H]1CCCN1)OC(=O)CCCCC` had a Hydrolysis (nmol min-1 mg-1) of 13. This compound also showed a CMC in series [2] of 0.5 mM.

As for `CCCCC(=O)SC[C@H](COP(=O)([O-])OC)SC(=O)CCCC.[Li+]`, the Ratio in series [1] was 870 l s-1 M-1. The CMC in series [2] is given as above 9 mM.

As to `CCCCCCOC[C@H](COP(=O)(O)OC)SC(=O)CCC(C)C`, in series [1], the Ratio was < 100 l s-1 M-1.

For `CCCCCCCCOC[C@H](COP(=O)(O)OC)SC(=O)CCC`, the Ratio in series [1] was 3700 l s-1 M-1.

For `CCCCCC(=O)SC[C@H](COP(=O)(OC)OC)SC(=O)CCCCC`, the Ratio in series [1] was < 100 l s-1 M-1. This compound had a CMC in series [2] of 0.04 mM.

`CCCCCCCCCC(=O)S[C@H](COCc1ccccc1)COP(=O)([O-])OC.[Li+]`: in series [1], the Ratio was 5000 l s-1 M-1. The same compound had a CMC in series [2] of 0.2 mM.

In the case of `CCCCCCCCOC[C@H](COP(=O)([O-])OC)SC(=O)CCCCCCC.[Li+]`, the Ratio in series [1] was 12000 l s-1 M-1. The CMC in series [2] was found to be 0.13 mM.

Regarding `CCCCCCCC(=O)SC[C@H](COP(=O)([O-])OC)SC(=O)CCCCCCC.[Li+]`, the Ratio in series [1] was 408000 l s-1 M-1. The same compound registered a CMC in series [2] of 0.03 mM.

For the compound `CCCCCCCCC(=O)SC[C@H](COP(=O)([O-])OC)SC(=O)CCCCCCCC.[Li+]`, the Ratio in series [1] is 541000 l s-1 M-1. Besides, the CMC in series [2] is given as below 0.03 mM.

On to `CCCCCCCCCC(=O)S[C@H](COCCC(C)(C)C)COP(=O)([O-])OC.[Li+]`, for which the Ratio in series [1] was 627 l s-1 M-1. The CMC in series [2] amounted to 0.4 mM.

On to `CC/C=C\CCOC[C@H](COP(=O)([O-])OC)SC(=O)CCCCCCCCC.[Li+]`, for which the Ratio in series [1] was 5900 l s-1 M-1. Also, in series [2], the CMC is on record as 0.2 mM.

As for `CCCCCC(=O)OC[C@H](COP(=O)(O)O[C@@H](C)[C@@H](N)C(=O)O)OC(=O)CCCCC`, the Hydrolysis (nmol min-1 mg-1) in series [3] was below 5.

Compound `CCCCCC(=O)OC[C@H](COP(=O)(O)OC[C@@H]1CCCN1)OC(=O)CCCCC` showed a Hydrolysis (nmol min-1 mg-1) in series [3] of 12. In series [2], this compound gave a CMC of 0.8 mM.

Consider `CCCCCCOC[C@H](COP(=O)(O)OC)SC(=O)CCc1ccccc1`, for which the Ratio in series [1] was 160 l s-1 M-1.

On to `CCCCCCCC(=O)S[C@H](COCCC)COP(=O)([O-])OC.[Li+]`, for which the Ratio in series [1] is 1200 l s-1 M-1. Moreover, in series [2], the CMC was determined as 1 mM.

In the case of `CCCCCC(=O)OC[C@H](COP(=O)(O)OCCN)OC(=O)CCCCC`, the CMC in series [4] is 2.3 mM. For the same compound, in series [3], the Hydrolysis (nmol min-1 mg-1) is 5.3.

Turning to `CCCCCOC[C@H](COP(=O)(O)OC)SC(=O)CCC`, in series [1], the Ratio is < 100 l s-1 M-1.

Consider `CCCCCCCC(=O)S[C@H](COCCCCC)COP(=O)([O-])OC.[Li+]`, for which the Ratio in series [1] is 7000 l s-1 M-1. For the same compound, in series [2], the CMC is listed as 1.25 mM.

For `CCCCCC(=O)OC[C@H](COP(=O)(O)OC)OC(=O)CCCCC`, the Hydrolysis (nmol min-1 mg-1) in series [3] was below 5.

As to `CCCCCCC(=O)SC[C@H](COP(=O)([O-])OC)SC(=O)CCCCCC.[Li+]`, the Ratio in series [1] is 37700 l s-1 M-1. In series [2], the CMC amounted to 0.3 mM.

For `CCCOC[C@H](COP(=O)([O-])OC)SC(=O)CCC.[Li+]`, the Ratio in series [1] was < 10 l s-1 M-1. Moreover, the CMC in series [2] is listed as 3 mM.

For the compound `CCCCCC(=O)SC[C@H](COP(=O)([O-])OC)SC(=O)CCCCC.[Li+]`, in series [1], the Ratio was 1800 l s-1 M-1. Further, the CMC result in series [2] was “>= 3 mM”.

Consider `CCCCCC(=O)OC[C@H](COP(=O)(O)OCCO)OC(=O)CCCCC`, for which the Hydrolysis (nmol min-1 mg-1) in series [3] was below 5.

`CCCCCCCCCC(=O)S[C@H](COCc1ccc(Oc2ccccc2)cc1)COP(=O)([O-])OC.[Li+]`: the Ratio in series [1] was 4600 l s-1 M-1. The compound further registered a CMC in series [2] of 0.04 mM.

Regarding `CCCC(=O)SC[C@H](COP(=O)([O-])OC)SC(=O)CCC.[Li+]`, the Ratio in series [1] is 200 l s-1 M-1. This compound displayed a CMC in series [2] of 2.3 mM.

For the compound `CCC(=O)SC[C@H](COP(=O)([O-])OC)SC(=O)CC.[Li+]`, the Ratio in series [1] was < 10 l s-1 M-1. Also, the CMC entry in series [2] is listed as “>= 3 mM”.

Take `CCCCCC(=O)OC[C@H](COP(=O)(O)OC[C@@H](N)C(=O)O)OC(=O)CCCCC`: the Hydrolysis (nmol min-1 mg-1) in series [3] was below 5.

In the case of `CCCCCCOC[C@H](COP(=O)(O)OC)SC(=O)c1ccccc1`, the Ratio in series [1] was < 100 l s-1 M-1.

In the case of `CC/C=C/C(=O)S[C@H](COCCCCCC)COP(=O)(O)OC`, the Ratio in series [1] is < 100 l s-1 M-1.
